We go through three compounds from ChEMBL document CHEMBL3870325 (Bioorg Med Chem, 2017).

The nature of assay [1]: Inhibition of HDAC in human HeLa cell nuclear extract using COLOR DE LYS as substrate by fluorometric analysis. It is filed as cell-free.
For assay [2], the target named is T1, Epidermal growth factor receptor (Homo sapiens, UniProt P00533).
For assay [3], the target named is T2, Receptor tyrosine-protein kinase erbB-2 (Homo sapiens, UniProt P04626). Put plainly: Inhibition of HER2 (unknown origin) assessed as remaining ATP level measured after 15 mins by luminescence analysis. In outline: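 Kinase run as a contracted HTRF assay. Compounds in 3-fold dilution in 2.5% DMSO/kinase buffer, mixed with kinase and substrate, preincubated 15 min at RT. ATP added to start, reaction 30 min at RT. Stopped with Streptavidin-XL665 plus europium-cryptate TK antibody (1:100). Excitation 320 nm, 665/615 nm emission ratio. IC50 from inhibition curves, results from 2 assays.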

In another assay the target is Histone deacetylase 1 (Homo sapiens, UniProt Q13547). Put plainly: Inhibition of HDAC1 (unknown origin) using acetylated peptide substrate preincubated for 15 mins followed by substrate addition measured after 60 mins by fluorescence analysis.
In assay [4] the target is T3, Protein deacetylase HDAC6 (Homo sapiens, UniProt Q9UBN7).
T3 sequence (Q9UBN7 whole entry): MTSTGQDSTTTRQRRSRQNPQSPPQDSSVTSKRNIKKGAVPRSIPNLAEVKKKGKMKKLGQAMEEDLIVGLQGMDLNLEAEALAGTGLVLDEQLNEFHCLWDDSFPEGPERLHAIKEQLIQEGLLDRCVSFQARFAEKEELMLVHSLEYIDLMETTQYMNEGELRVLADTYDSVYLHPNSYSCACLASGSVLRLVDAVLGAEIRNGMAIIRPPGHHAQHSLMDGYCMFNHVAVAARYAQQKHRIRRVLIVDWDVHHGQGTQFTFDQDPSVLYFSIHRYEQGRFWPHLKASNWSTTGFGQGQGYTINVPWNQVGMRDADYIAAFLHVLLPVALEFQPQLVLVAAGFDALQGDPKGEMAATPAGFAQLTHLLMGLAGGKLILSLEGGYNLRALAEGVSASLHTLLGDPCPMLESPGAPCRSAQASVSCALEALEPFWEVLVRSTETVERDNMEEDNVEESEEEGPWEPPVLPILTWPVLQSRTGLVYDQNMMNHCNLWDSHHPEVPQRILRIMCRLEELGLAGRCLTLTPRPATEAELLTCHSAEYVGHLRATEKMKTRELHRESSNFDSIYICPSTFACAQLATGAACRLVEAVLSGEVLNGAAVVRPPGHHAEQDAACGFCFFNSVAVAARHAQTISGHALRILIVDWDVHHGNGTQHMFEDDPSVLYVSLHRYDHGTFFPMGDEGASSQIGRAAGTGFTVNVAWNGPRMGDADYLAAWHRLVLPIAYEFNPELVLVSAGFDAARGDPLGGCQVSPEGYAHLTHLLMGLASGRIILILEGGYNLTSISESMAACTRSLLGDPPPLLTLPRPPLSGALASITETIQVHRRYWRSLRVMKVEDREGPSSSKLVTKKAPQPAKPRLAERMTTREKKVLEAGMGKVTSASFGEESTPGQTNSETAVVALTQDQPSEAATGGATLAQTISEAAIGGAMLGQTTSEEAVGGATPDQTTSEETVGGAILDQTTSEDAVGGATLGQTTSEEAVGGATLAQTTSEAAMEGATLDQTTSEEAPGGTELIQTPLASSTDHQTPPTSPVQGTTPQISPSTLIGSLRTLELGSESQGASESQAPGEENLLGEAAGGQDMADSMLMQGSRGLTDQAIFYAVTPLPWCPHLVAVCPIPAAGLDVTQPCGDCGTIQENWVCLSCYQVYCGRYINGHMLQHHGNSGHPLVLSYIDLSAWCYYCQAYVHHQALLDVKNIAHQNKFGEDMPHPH
Put plainly: Inhibition of HDAC6 (unknown origin) using acetylated peptide substrate preincubated for 15 mins followed by substrate addition measured after 60 mins by fluorescence analysis.

A short description of assay [5]: cells. As to conditions: Homo sapiens, A549, 48 h. Format: functional, cell-based.
Assay [6] is described as follows: cells. Format: functional, cell-based. The conditions noted are these: Homo sapiens, BT-474, 48 h.
The target in assay [7] is T1, Epidermal growth factor receptor. Put plainly: Inhibition of EGFR in human A549 cells assessed as suppression of EGFR phosphorylation at Tyr1068 residue measured after 24 hrs by Western blot analysis. It is filed as cell-based. In outline: (§1)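 A549 cells treated 24 h across a dose range. Lysate protein (20-40 µg) run on 7.5%-15% SDS-PAGE and blotted to PVDF. Membranes blocked 2 h in TBST with 5% BSA. Primary antibody (p-EGFR Tyr1068, p-EGFR Tyr1173, total EGFR, acetyl-histone H3 Lys27) applied 8-12 h at 4°C. HRP secondary, chemiluminescent detection.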

Assay [8] shares this target. Put plainly: Inhibition of EGFR in human A549 cells assessed as suppression of EGFR phosphorylation at Tyr1173 residue measured after 24 hrs by Western blot analysis. Format: cell-based. Summed up: as §1
A general note: Immunoblotting shows a protein as a band on a membrane.

A further assay deals with A549. The experiment in a line: Inhibition of HDAC in human A549 cells assessed as activation of H3 hyperacetylation measured after 24 hrs by Western blot analysis. Format: cell-based. In outline: as §1
For assay [9], the system named is BT-474. The experiment in a line: Induction of apoptosis in human BT474 cells assessed as viable cells at 1 uM measured after 48 hrs by Annexin V-FITC/propidium iodide staining based flow cytometry (reference value: 96.76%). Format: functional. The conditions noted are these: BT-474, 48 h, read-out: Activity. In general terms: A flow cytometer gives signals particle by particle.

The test system of assay [10] is BT-474. The experiment in a line: Induction of apoptosis in human BT474 cells assessed as early apoptotic cells at 1 uM measured after 48 hrs by Annexin V-FITC/propidium iodide staining based flow cytometry (reference value: 2.87%). It is filed as functional.
Assay [11] concerns BT-474. Put plainly: Induction of apoptosis in human BT474 cells assessed as late apoptotic cells at 1 uM measured after 48 hrs by Annexin V-FITC/propidium iodide staining based flow cytometry (reference value: 0.32%). Format: functional.
The test system of assay [12] is BT-474. The experiment in a line: Induction of apoptosis in human BT474 cells assessed as necrotic cells at 1 uM measured after 48 hrs by Annexin V-FITC/propidium iodide staining based flow cytometry (reference value: 0.06%). Format: functional.
Assay [13] has as its system BT-474. The experiment in a line: Induction of apoptosis in human BT474 cells assessed as viable cells at 2.5 uM measured after 48 hrs by Annexin V-FITC/propidium iodide staining based flow cytometry (reference value: 96.76%). It is filed as functional. As to conditions: BT-474, 48 h, read-out: Activity.
Assay [14] deals with BT-474. The experiment in a line: Induction of apoptosis in human BT474 cells assessed as early apoptotic cells at 2.5 uM measured after 48 hrs by Annexin V-FITC/propidium iodide staining based flow cytometry (reference value: 2.87%). Format: functional.
For assay [15], the system named is BT-474. Put plainly: Induction of apoptosis in human BT474 cells assessed as late apoptotic cells at 2.5 uM measured after 48 hrs by Annexin V-FITC/propidium iodide staining based flow cytometry (reference value: 0.32%). Format: functional.
Assay [16] has as its system BT-474. The experiment in a line: Induction of apoptosis in human BT474 cells assessed as necrotic cells at 2.5 uM measured after 48 hrs by Annexin V-FITC/propidium iodide staining based flow cytometry (reference value: 0.06%). Format: functional.
For assay [17], the system named is BT-474. The experiment in a line: Induction of apoptosis in human BT474 cells assessed as viable cells at 5 uM measured after 48 hrs by Annexin V-FITC/propidium iodide staining based flow cytometry (reference value: 96.76%). It is filed as functional. As to conditions: BT-474, 48 h, read-out: Activity.
In assay [18] the test system is BT-474. The experiment in a line: Induction of apoptosis in human BT474 cells assessed as early apoptotic cells at 5 uM measured after 48 hrs by Annexin V-FITC/propidium iodide staining based flow cytometry (reference value: 2.87%). It is filed as functional.
Assay [19] relates to BT-474. Put plainly: Induction of apoptosis in human BT474 cells assessed as late apoptotic cells at 5 uM measured after 48 hrs by Annexin V-FITC/propidium iodide staining based flow cytometry (reference value: 0.32%). It is filed as functional.
In assay [20] the test system is BT-474. The experiment in a line: Induction of apoptosis in human BT474 cells assessed as necrotic cells at 5 uM measured after 48 hrs by Annexin V-FITC/propidium iodide staining based flow cytometry (reference value: 0.06%). Format: functional.
Assay [21] relates to BT-474. Put plainly: Induction of apoptosis in human BT474 cells measured after 48 hrs by Annexin V-FITC/propidium iodide staining based flow cytometry. Format: functional, cell-based.
Assay [22] deals with T1, Epidermal growth factor receptor. The conditions noted are these: A549, 0.5 uM.
For assay [23] the target is unchanged. The conditions noted are these: A549, 0.5 uM. This is another data set of the same source.
For assay [24], the target named is T2, Receptor tyrosine-protein kinase erbB-2. As to conditions: BT-474, 25 uM.
Assay [25] has the same target. The conditions noted are these: BT-474, 1 uM.
A short description of assay [26]: cells. As to conditions: Homo sapiens, A-431, 48 h.
A short description of assay [27]: cells. The conditions noted are these: Homo sapiens, SK-BR-3, 48 h.
Assay [28] can be described thus: cells. The conditions noted are these: Homo sapiens, NCI-H1975, 48 h.
For assay [29], the target named is T1, Epidermal growth factor receptor. The experiment in a line: Inhibition of EGFR (unknown origin). Summed up: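 HTRF kinase assay. Compounds were serially diluted 3-fold in 2.5% DMSO/kinase buffer, then mixed with kinase and substrate and preincubated 15 min at RT. The reaction was started with ATP and run 30 min at RT. It was stopped with Streptavidin-XL665 and TK antibody europium cryptate. Read at ex 320 nm, em 665/615 nm ratio. IC50 from inhibition curves; 2 separate assays.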

Assay [30] concerns the target T2, Receptor tyrosine-protein kinase erbB-2. Put plainly: Inhibition of HER2 (unknown origin). In outline:
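Homogeneous time-resolved fluorescence kinase assay. Compounds were 3-fold serially diluted in 2.5% DMSO/kinase buffer and preincubated with kinase and substrate for 15 min at RT. ATP started the reaction, which ran 30 min at RT and was stopped with Streptavidin-XL665 plus TK antibody europium cryptate. Read at 320 nm excitation, 665/615 nm emission ratio. IC50 from inhibition curves; two separate assays.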

Molecules are shown by their SMILES.

T1 sequence (P00533 whole entry): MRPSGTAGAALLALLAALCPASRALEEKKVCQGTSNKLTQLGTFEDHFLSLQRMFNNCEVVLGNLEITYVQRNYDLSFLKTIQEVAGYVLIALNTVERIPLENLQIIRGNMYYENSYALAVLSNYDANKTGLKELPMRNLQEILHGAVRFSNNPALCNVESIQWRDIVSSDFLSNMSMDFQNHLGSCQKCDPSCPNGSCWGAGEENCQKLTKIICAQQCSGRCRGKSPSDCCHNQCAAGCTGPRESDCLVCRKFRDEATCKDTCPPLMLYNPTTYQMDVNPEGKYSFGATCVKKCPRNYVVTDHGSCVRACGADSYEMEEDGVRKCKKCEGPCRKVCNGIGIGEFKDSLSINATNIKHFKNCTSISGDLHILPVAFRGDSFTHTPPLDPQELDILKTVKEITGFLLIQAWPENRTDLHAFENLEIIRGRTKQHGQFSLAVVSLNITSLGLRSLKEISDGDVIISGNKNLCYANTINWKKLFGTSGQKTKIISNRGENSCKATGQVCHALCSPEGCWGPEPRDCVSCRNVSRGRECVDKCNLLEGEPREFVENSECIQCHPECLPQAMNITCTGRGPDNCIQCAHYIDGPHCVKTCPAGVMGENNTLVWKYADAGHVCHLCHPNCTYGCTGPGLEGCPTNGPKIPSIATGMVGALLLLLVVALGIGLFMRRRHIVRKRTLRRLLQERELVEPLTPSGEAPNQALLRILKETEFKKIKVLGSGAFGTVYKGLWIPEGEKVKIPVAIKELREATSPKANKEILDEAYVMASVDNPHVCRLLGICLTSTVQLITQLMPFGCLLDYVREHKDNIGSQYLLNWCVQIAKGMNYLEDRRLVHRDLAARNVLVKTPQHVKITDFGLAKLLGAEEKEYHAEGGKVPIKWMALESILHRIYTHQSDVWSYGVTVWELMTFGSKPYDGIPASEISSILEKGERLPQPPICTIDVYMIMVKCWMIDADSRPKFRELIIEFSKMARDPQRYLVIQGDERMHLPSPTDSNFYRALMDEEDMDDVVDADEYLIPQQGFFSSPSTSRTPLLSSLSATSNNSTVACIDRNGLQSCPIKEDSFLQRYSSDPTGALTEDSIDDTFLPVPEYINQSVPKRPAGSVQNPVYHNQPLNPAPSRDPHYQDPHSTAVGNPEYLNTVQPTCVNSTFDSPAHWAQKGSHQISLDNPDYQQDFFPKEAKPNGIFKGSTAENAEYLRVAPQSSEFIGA
T2 sequence (P04626 whole entry): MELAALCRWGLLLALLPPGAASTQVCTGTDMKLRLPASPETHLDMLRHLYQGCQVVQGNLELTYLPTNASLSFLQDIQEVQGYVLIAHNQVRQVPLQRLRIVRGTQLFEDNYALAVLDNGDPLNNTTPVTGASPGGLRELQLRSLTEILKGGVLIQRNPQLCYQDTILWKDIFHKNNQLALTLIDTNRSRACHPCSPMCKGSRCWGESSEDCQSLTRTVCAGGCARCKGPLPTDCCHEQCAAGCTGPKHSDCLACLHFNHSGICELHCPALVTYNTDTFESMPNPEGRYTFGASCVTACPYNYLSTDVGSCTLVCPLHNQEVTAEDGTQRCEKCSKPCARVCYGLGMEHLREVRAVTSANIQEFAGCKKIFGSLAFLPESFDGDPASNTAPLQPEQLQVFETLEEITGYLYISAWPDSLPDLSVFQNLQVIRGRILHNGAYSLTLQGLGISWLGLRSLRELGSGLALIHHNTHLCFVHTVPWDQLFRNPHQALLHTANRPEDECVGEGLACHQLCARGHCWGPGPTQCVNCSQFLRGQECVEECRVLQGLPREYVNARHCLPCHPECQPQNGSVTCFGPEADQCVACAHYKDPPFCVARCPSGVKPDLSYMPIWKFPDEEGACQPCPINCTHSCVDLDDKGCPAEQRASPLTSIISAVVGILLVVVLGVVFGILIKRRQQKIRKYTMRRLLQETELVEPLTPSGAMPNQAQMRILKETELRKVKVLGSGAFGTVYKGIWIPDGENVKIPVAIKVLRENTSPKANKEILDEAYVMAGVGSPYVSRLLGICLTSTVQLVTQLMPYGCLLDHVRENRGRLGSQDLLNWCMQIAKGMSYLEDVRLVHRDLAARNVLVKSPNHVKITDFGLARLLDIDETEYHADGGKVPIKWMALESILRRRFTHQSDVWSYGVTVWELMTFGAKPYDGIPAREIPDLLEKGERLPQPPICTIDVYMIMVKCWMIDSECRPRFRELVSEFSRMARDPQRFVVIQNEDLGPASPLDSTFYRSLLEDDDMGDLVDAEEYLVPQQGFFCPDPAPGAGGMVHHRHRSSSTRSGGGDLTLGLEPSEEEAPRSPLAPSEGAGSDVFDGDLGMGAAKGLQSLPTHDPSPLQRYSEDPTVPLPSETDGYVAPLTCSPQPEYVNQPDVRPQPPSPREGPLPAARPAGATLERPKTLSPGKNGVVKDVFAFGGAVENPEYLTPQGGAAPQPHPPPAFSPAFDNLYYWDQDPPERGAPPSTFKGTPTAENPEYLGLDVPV
Chain of Histone deacetylase 1 (Q13547 whole entry): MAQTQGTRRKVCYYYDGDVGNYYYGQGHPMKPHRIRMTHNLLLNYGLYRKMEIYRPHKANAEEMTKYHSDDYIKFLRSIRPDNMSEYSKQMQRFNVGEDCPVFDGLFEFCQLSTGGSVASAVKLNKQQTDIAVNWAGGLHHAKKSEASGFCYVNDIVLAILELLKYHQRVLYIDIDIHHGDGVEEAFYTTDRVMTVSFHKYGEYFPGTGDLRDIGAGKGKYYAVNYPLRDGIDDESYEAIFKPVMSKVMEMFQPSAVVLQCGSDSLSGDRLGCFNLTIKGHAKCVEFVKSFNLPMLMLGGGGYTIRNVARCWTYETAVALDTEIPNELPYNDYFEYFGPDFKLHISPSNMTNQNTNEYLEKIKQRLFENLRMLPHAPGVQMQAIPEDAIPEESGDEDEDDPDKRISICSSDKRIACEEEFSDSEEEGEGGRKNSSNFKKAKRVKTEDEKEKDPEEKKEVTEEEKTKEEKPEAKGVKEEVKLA

The term IC50 denotes the concentration at which inhibition is half-maximal. In [1], `C#Cc1cccc(Nc2ncnc3cc(OC)c(OCCCCCCC(=O)NO)cc23)c1` [CUDC-101] yielded an IC50 of 4.2 nM.

The term inhibition denotes the change of the read-out against control, counted positive when it falls. For `O=C(CCCCCCn1cc(-c2ccc3ncnc(Nc4cccc(Cl)c4F)c3c2)nn1)NO`, the IC50 in [2] was 0.12 nM; in assay [3] it was 175 nM; at Histone deacetylase 1, 0.72 nM; in assay [4] it was 3.2 nM; in the assay “cells [5]”, 630 nM; in “cells [6]”, 3880 nM. Also, the IC50 in “cells [26]” is 490 nM; in “cells [27]” it was 690 nM; in the assay “cells [28]”, 8050 nM. In addition, the inhibition result is “Dose-dependent effect” in assay [7]; “Dose-dependent effect” in assay [8]; “Dose-dependent effect” in the assay with A549; 100% in assay [22]; 100% in [23]; 100% in [24]. The inhibition in [25] is 100%. The viability at 1 µM in the assay on BT-474 [9] came to 86.3%. The Activity is listed as 8.27% in the assay on BT-474 [10]; 5.1% in the assay on BT-474 [11]; 0.34% with BT-474 [12]; 14.83% with BT-474 [14]; 19.73% in the assay on BT-474 [15]; 0.89% with BT-474 [16]. Besides, the Activity is 22.02% with BT-474 [18], 41.84% in the assay on BT-474 [19], 1.36% in the assay with BT-474 [20] and “Dose-dependent effect” with BT-474 [21]. Besides, in the assay on BT-474 [13], the viability at 2.5 µM came out at 64.5%. For the same compound, in the assay with BT-474 [17], the viability at 5 µM came out at 34.8%.

As for `C[C@@H]1COC(Nc2ccc3ncnc(Nc4ccc(OCc5nccs5)c(Cl)c4)c3c2)=N1` [VARLITINIB], the IC50 in assay [29] turned out to be 7 nM; in assay [30], 2 nM.
